Test results taken from ChEMBL document CHEMBL4680108, “Ancistrolikokine E, a 5,8'-Coupled Naphthylisoquinoline Alkaloid, Eliminates the Tolerance of Cancer Cells to Nutrition Starvation by Inhibition of the Akt/mTOR/Autophagy Signaling Pathway” (2018).

Columns and labels:
PANC-1 [1] = assay: Inhibition of autophagy in human PANC-1 cells cultured in nutrient-deprived medium assessed as accumulation of LC3-2 expression at 25 uM after 6 hrs by Western blot analysis relative to control; assay type: functional
PANC-1 [2] = assay: Anti-austerity activity against nutrient-deprived human PANC-1 cells assessed as cell death incubated for 24 hrs by WST-8 assay; assay type: functional
Outline: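 Human PANC-1 pancreatic cancer cells tested in parallel in nutrient-deprived medium (NDM) and in nutrient-rich DMEM. PC50 is the concentration that kills 50% of cells in NDM without toxicity in DMEM.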

Compound | fold change (FC) (PANC-1 [1]) | PC50 (PANC-1 [2])
CCN(CC)CCCC(C)Nc1ccnc2cc(Cl)ccc12 (configuration not stated) [CHLOROQUINE] | 2 | –
COc1cc(C[C@H]2C(=O)OC[C@@H]2Cc2ccc(OC)c(OC)c2)ccc1O [ARCTIGENIN] | – | 0.83 µM
